The structures appear in SMILES notation. Activity calls are given as the source filed them. The rule behind the calls is not given here. Non-standard residues stand in square brackets, D forms with d. Residues, ends and D or L forms follow the SMILES beside them. *: point of attachment. Phe(ol) = N[C@H](CO)Cc1ccccc1; Isovaleryl = CC(C)CC(=O)*; Propionyl = CCC(=O)*; Butyryl = CCCC(=O)*

Assay [1] deals with HeLa. Put plainly: Inhibition of autophagic flux in human HeLa cells assessed as increase in LC3-2 level at 100 to 200 uM after 4 to 12 hrs by immunoblot analysis. The format is functional, cell-based. A digest of the protocol:
(§1)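 HeLa cells grown in DMEM with 10% FBS, 2 mM glutamine and penicillin/streptomycin, preincubated overnight, then exposed to compound at the indicated final concentrations for 4, 8 or 12 h. Whole-cell RIPA lysates run on SDS-PAGE, transferred to PVDF, blocked in 5% nonfat milk, probed with anti-LC3, anti-SQSTM1, anti-Ub, anti-α3 or anti-β-actin, HRP secondary, ECL detection.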
A general note: A western blot detects proteins with antibodies after separation by electrophoresis.

Assay [2] deals with HeLa. Put plainly: Effect on p62/SQSTM1 protein expression in human HeLa cells at 100 to 200 uM after 4 to 12 hrs by immunoblot analysis. Type of assay: functional, cell-based. A digest of the protocol:
as §1

In assay [3] the test system is HeLa. Description: Inhibition of autophagic flux in human HeLa cells assessed as reduction in autolysosome formation by measuring increase in LC3-2 level at 200 uM after 8 hrs in presence of BafA1 by immunoblot analysis. Type of assay: functional, cell-based. Put shortly: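 HeLa cells grown in normal DMEM to >90% confluence, washed with PBS, then cotreated for 8 h with compound (200 μM) plus bafilomycin A1 (100 nM) in DMEM, or under amino acid depletion in EBSS. Whole-cell RIPA lysates immunoblotted (SDS-PAGE, PVDF, milk block, HRP secondary, ECL); β-actin loading control.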

Assay [4] deals with HeLa. Description: Inhibition of autophagic flux in human HeLa cells assessed as increase in LC3-2 level after 4 to 12 hrs by immunoblot analysis. The format is functional, cell-based. Put shortly:
as §1

For assay [5], the system named is HeLa. Description: Inhibition of autophagic flux in human HeLa cells assessed as DQ-BSA quenching at 200 uM after 4 hrs by DAPI staining based fluorescence microscopic method. Type of assay: functional, cell-based. A digest of the protocol:
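HeLa cells on glass coverslips loaded with self-quenching BODIPY–BSA (DQ-BSA, 10 μg/mL) for 1 h, PBS-washed, then exposed to DMSO, EBSS or compound (200 μM) for 4 h. Fixed in 4% paraformaldehyde/PBS 15 min, mounted with DAPI-containing medium. Dequenched DQ-BSA puncta in autolysosomes imaged by fluorescence microscopy.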

For assay [6], the system named is HeLa. Put plainly: Effect on proteasome subunit alpha-3 protein expression in human HeLa cells at 100 to 200 uM after 4 to 12 hrs by immunoblot analysis. The format is functional, cell-based. A digest of the protocol:
as §1

For assay [7], the target named is 26S proteasome (Homo sapiens) (UniProt Q99460+P49721+P20618+P28074+P28062+P28065+P28072+O00487+P25786+P25787+P25788+P25789+P28066+P60900+O14818+Q8TAA3+P40306+A5LHX3+P49720+P28070+Q99436+Q16186+P35998+P62191+P43686+P62333+P17980+P62195+Q13200+O43242+O00232+O00231+Q15008+P51665+Q9UNM6+P55036+P48556+P60896). Put plainly: Inhibition of human 26S proteasome using suc-LLVY-AMC as substrate up to 40 mins by fluorescence assay. Type of assay: protein-complex assay. A digest of the protocol:
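Purified human 26S proteasomes incubated with compound and fluorogenic substrate suc-LLVY-AMC. Substrate hydrolysis followed as AMC fluorescence (RFU) over time.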

Assay [8] has as its system HeLa. Description: Inhibition of autophagic flux in human HeLa cells assessed as increase in LC3-2 level at 100 to 200 uM after 4 to 12 hrs by immunoblot analysis.
Assay [9] relates to HeLa. Description: Effect on polyubiquitin conjugate protein expression in human HeLa cells at 100 to 200 uM after 4 to 12 hrs by immunoblot analysis. Type of assay: functional, cell-based. Put shortly:
as §1

For the compound `CC[C@H](C)[C@H](NC(=O)[C@H](Cc1ccc(O)cc1)NC(=O)CC(C)C)C(=O)N[C@H](CO)CCSC`, the “LC3-II increase (active/not active)” value with HeLa [1] was “inactive”.
`CCCC(=O)N[C@@H](Cc1ccccc1)C(=O)N[C@H](C(=O)N[C@H](CO)Cc1ccccc1)[C@@H](C)CC` (Butyryl-Phe-Ile-[Phe(ol)]): the outcome with HeLa [2], in the assay on HeLa [6] and in the assay with HeLa [9] was inactive. Further, the inhibition entry (with HeLa [3]; in assay [7]) was “inactive” each time. Besides, the inhibition result with HeLa [4] was “Dose-dependent effect”. For the same compound, the inhibition entry in the assay with HeLa [5] and in the assay on HeLa [8] was “Active” in each case.
For `CC[C@H](C)[C@H](NC(=O)[C@H](Cc1ccccc1)NC(=O)CC(C)C)C(=O)N[C@H](CO)Cc1ccccc1` (Isovaleryl-Phe-Ile-[Phe(ol)]), in the assay on HeLa [1], the “LC3-II increase (active/not active)” value is “inactive”.
As to `CC(C)CC(=O)N[C@@H](Cc1ccccc1)C(=O)N[C@H](C(=O)N[C@H](CO)Cc1ccccc1)C(C)C` (Isovaleryl-Phe-Val-[Phe(ol)]), the result in the assay on HeLa [2], in the assay with HeLa [6] and in the assay on HeLa [9] was inactive. In addition, the inhibition result (with HeLa [3]; in [7]) was “inactive” in each case. Besides, the inhibition result in the assay on HeLa [4] was “Dose-dependent effect”. Further, the inhibition result in the assay with HeLa [5] and with HeLa [8] was “Active” each time.
`CC[C@H](C)[C@H](NC(=O)[C@H](Cc1ccc(O)cc1)NC(=O)CC(C)C)C(=O)N[C@H](CO)Cc1ccccc1` (Isovaleryl-Tyr-Ile-[Phe(ol)]): the “LC3-II increase (active/not active)” value with HeLa [1] was “inactive”.
As to `CC(C)CC(=O)N[C@@H](Cc1ccc(O)cc1)C(=O)N[C@H](C(=O)N[C@H](CO)Cc1ccccc1)C(C)C` (Isovaleryl-Tyr-Val-[Phe(ol)]), in the assay on HeLa [1], the “LC3-II increase (active/not active)” value was “inactive”.
Consider `CCC(=O)N[C@@H](Cc1ccc(O)cc1)C(=O)N[C@H](C(=O)N[C@H](CO)Cc1ccccc1)[C@@H](C)CC` (Propionyl-Tyr-Ile-[Phe(ol)]), for which, in the assay with HeLa [1], the “LC3-II increase (active/not active)” value was “inactive”.

Values taken from ChEMBL document CHEMBL4330170, “Acidiphilamides A-E, Modified Peptides as Autophagy Inhibitors from an Acidophilic Actinobacterium, Streptacidiphilus rugosus” (J Nat Prod, 2019).
